ChEMBL document CHEMBL1157359, “Binding of ceftobiprole and comparators to the penicillin-binding proteins of Escherichia coli, Pseudomonas aeruginosa, Staphylococcus aureus, and Streptococcus pneumoniae” (Antimicrob Agents Chemother, 2007)
Converted amounts (≈) assume the structure as drawn.

Legend:
[1] = Inhibition of bocillin FL binding to penicillin-susceptible Streptococcus pneumoniae OC 8865 penicillin-binding protein 2a
Summary of the method: (§1)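 S. pneumoniae OC 8865 PBPs assayed in whole cells; drug competition followed by Bocillin FL labeling and imaging of labeled PBPs. IC50 is 50% inhibition of Bocillin FL binding compared with a no-drug control.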

Streptococcus pneumoniae = test: Antibacterial activity against penicillin-resistant Streptococcus pneumoniae OC 8819 by CLSI method; assay type: functional
[2] = molecular target: T1, Penicillin-binding protein 1B (Pseudomonas aeruginosa, UniProt Q9X6W0); test: Inhibition of bocillin FL binding to Pseudomonas aeruginosa PAO1 penicillin-binding protein 1b
T1 sequence (Q9X6W0 whole entry): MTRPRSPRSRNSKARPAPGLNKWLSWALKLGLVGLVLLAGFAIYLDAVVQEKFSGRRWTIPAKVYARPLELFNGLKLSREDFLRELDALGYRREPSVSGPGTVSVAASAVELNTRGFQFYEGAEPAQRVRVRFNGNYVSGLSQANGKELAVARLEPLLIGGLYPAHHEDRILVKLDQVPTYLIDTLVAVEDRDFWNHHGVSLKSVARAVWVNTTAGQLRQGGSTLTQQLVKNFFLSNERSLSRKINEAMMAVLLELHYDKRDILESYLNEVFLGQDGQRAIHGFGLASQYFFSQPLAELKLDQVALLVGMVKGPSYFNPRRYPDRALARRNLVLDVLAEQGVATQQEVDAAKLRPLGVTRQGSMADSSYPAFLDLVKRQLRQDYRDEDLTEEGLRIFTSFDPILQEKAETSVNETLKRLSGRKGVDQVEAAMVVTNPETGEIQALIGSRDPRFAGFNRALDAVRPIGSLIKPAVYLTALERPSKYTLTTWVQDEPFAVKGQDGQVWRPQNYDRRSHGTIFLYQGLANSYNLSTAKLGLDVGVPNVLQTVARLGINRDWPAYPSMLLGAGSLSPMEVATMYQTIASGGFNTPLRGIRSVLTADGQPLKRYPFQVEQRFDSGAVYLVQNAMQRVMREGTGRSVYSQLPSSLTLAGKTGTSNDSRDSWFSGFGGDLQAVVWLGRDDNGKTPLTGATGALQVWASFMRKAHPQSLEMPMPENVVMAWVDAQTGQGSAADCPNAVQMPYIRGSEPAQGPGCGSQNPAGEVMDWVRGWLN
Summary of the method: (§2)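 Isolated P. aeruginosa PAO1 PBPs; drug added at 10 concentrations, 0.06 μg/ml to 32 μg/ml, before Bocillin FL labeling. Labeled PBPs imaged. IC50 is the drug level cutting Bocillin FL binding by 50% versus a no-drug sample.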

[3] = Inhibition of bocillin FL binding to Pseudomonas aeruginosa PAO1 penicillin-binding protein 1a
Summary of the method: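 P. aeruginosa PAO1 PBPs were isolated and competed with 10 drug concentrations from 0.06 μg/ml to 32 μg/ml before Bocillin FL labeling. Bands were detected by fluorescence imaging. IC50 was taken as 50% inhibition of Bocillin FL binding versus the no-drug sample.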

[4] = molecular target: Penicillin-binding protein 3 (Pseudomonas aeruginosa, UniProt Q51504); test: Inhibition of bocillin FL binding to Pseudomonas aeruginosa PAO1 penicillin-binding protein 3; summary of the method: as §2
[5] = Inhibition of bocillin FL binding to Pseudomonas aeruginosa PAO1 penicillin-binding protein 5/6; summary of the method: as §2
[6] = molecular target: T2, Penicillin-binding protein 1 (Staphylococcus aureus, UniProt Q53725); test: Inhibition of bocillin FL binding to methicillin-susceptible Staphylococcus aureus ATCC 29213 penicillin-binding protein 1
T2 sequence (Q53725 whole entry): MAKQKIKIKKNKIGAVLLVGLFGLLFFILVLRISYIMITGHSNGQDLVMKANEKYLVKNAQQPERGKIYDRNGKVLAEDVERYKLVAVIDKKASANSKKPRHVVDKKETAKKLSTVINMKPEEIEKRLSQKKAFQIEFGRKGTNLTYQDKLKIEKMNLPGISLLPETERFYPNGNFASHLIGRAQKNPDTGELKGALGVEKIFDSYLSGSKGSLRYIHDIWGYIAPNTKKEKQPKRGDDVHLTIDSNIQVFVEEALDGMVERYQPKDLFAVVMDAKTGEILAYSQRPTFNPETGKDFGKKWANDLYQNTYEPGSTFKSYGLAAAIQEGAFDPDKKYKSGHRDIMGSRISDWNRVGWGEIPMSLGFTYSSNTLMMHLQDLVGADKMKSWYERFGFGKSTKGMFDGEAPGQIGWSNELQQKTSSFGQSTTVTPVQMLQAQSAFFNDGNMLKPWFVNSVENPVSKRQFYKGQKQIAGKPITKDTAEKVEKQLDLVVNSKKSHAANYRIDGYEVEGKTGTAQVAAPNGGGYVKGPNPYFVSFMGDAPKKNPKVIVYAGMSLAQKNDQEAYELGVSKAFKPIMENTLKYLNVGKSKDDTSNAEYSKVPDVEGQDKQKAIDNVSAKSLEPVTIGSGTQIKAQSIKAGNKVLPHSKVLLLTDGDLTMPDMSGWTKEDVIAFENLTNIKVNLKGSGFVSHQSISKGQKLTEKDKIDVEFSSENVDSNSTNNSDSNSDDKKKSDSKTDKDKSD
Summary of the method: (§3)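 Isolated S. aureus ATCC 29213 PBPs exposed to drug over 0.001 μg/ml to 50 μg/ml, followed by Bocillin FL labeling and fluorescence imaging. IC50 is 50% inhibition of Bocillin FL binding relative to no-drug control.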

[7] = molecular target: T3, Penicillin-binding protein 4 (Staphylococcus aureus, UniProt P72355); test: Inhibition of bocillin FL binding to methicillin-susceptible Staphylococcus aureus ATCC 29213 penicillin-binding protein 4; summary of the method: as §3
T3 sequence (P72355 whole entry): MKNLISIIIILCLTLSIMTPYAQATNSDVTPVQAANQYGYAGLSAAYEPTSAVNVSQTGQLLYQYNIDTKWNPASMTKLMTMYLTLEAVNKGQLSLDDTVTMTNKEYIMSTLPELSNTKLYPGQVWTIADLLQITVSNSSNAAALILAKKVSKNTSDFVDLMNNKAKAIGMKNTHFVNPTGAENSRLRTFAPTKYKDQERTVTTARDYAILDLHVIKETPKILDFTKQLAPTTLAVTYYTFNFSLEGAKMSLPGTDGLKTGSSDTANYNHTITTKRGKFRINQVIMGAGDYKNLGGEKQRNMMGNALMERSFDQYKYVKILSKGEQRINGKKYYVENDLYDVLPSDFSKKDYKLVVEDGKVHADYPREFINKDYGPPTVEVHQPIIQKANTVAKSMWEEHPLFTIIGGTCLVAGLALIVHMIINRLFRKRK

[8] = Inhibition of bocillin FL binding to penicillin-susceptible Streptococcus pneumoniae OC 8865 penicillin-binding protein 1a
Summary of the method: (§4)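 Whole S. pneumoniae cells were used rather than isolated membranes. Cells were competed with drug and then labeled with Bocillin FL, and PBP bands were visualized by fluorescence imaging. IC50 is the drug concentration that inhibits Bocillin FL binding to each PBP by 50% relative to a no-drug control.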

[9] = Inhibition of bocillin FL binding to penicillin-susceptible Streptococcus pneumoniae OC 8865 penicillin-binding protein 1b; summary of the method: as §1
[10] = Inhibition of bocillin FL binding to penicillin-resistant Streptococcus pneumoniae OC 8819 penicillin-binding protein 1b; summary of the method: as §4

Sequence of Penicillin-binding protein 3 (Q51504 whole entry): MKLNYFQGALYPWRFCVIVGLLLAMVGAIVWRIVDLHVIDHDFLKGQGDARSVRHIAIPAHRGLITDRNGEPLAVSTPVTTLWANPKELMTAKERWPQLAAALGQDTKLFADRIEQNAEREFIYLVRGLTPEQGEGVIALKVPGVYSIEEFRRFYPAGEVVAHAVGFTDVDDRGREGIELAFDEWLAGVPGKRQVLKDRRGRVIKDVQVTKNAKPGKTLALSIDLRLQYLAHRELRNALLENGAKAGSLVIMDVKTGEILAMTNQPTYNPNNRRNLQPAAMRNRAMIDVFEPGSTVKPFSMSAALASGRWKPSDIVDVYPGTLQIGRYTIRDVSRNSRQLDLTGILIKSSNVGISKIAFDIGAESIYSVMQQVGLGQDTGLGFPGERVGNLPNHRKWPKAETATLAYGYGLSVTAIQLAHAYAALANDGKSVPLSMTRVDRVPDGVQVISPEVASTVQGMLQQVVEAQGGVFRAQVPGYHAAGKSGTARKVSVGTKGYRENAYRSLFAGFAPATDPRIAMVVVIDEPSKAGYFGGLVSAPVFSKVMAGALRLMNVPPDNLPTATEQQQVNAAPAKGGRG

Row | SMILES | IC50 [1] [µg/mL] | MIC (Streptococcus pneumoniae) [µg/mL] | IC50 [2] [nM] | IC50 [3] [µg/mL] | IC50 [4] [nM] | IC50 [5] [µg/mL] | IC50 [6] [nM] | IC50 [7] [nM] | IC50 [8] [µg/mL] | IC50 [9] [µg/mL] | IC50 [10] [µg/mL]
1 | Nc1nc(/C(=N/O)C(=O)N[C@@H]2C(=O)N3C(C(=O)O)=C(/C=C4\CCN([C@@H]5CCNC5)C4=O)CS[C@H]23)ns1 [CEFTOBIPROLE] | 0.03 (≈ 0.0561 µM) | 1 (≈ 1.87 µM) | 935 | 0.1 (≈ 0.187 µM) | 187 | > 32 | 187 | 1870 | 0.03 (≈ 0.0561 µM) | 0.05 (≈ 0.0935 µM) | 
2 | CC(C)(O/N=C(\C(=O)N[C@@H]1C(=O)N2C(C(=O)[O-])=C(C[n+]3ccccc3)CS[C@H]12)c1csc(N)n1)C(=O)O [CEFTAZIDIME] |  |  | 9150 | 0.2 (≈ 0.366 µM) | 183 | > 32 |  |  |  |  | 
3 | CO/N=C(\C(=O)N[C@@H]1C(=O)N2C(C(=O)O)=C(CSc3nc(=O)c(O)nn3C)CS[C@H]12)c1csc(N)n1 (stereo in doubt) [CEFTRIAXONE] | 0.1 (≈ 0.18 µM) | 8 (≈ 14.4 µM) |  |  |  |  | 902 | 18000 | 0.01 (≈ 0.018 µM) | 0.03 (≈ 0.0541 µM) | 0.02 (≈ 0.0361 µM)
